From the M2OR odorant receptor database
Changes are numbered by the printed parent chain.

Key:
Details in all cases: stereoisomer not certain
OR6C65 (Homo sapiens) = molecular target: T1, OR6C65 (Homo sapiens) (UniProt A6NJZ3)
T1 sequence (whole entry): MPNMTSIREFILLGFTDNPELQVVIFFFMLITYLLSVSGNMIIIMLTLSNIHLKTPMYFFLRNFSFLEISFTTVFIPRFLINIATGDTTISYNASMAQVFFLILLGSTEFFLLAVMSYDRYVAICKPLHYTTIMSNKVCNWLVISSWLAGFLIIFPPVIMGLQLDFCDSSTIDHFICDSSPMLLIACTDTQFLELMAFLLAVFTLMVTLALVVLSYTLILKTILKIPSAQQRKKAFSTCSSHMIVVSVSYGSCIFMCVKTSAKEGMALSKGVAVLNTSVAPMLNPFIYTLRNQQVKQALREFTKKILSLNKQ
Procedure, shortened: (§1)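 Whether a receptor–molecule pair is responsive (active) rests on the original authors' judgment that its measured signal was statistically different from baseline. Pairs without that judgment are non-responsive (inactive). Sources used varied assay methods, commonly transient luciferase assays in mammalian cell lines.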

OR6C68 (Homo sapiens) = molecular target: T2, OR6C68 (Homo sapiens) (UniProt A6NDL8)
T2 sequence (whole entry): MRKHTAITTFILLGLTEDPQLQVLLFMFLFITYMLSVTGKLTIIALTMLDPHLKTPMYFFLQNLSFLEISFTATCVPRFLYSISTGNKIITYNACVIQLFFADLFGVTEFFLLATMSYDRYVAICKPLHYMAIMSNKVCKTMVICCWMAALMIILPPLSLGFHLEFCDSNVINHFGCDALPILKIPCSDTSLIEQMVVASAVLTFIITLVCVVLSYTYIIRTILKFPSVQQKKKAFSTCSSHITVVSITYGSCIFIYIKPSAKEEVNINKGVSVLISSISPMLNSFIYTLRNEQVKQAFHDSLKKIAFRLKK
Procedure, shortened: as §1

OR6C70 (Homo sapiens) = molecular target: T3, OR6C70 (Homo sapiens) (UniProt A6NIJ9)
T3 sequence (whole entry): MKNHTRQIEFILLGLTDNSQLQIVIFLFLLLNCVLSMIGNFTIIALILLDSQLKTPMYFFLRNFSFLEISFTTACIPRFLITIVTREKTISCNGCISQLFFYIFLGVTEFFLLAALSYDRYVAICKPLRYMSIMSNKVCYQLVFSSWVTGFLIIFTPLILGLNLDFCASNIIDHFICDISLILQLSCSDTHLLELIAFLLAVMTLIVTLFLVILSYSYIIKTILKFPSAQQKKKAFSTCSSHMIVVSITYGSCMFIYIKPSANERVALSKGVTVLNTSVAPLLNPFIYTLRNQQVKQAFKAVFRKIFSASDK
Procedure, shortened: as §1

OR6C74 (Homo sapiens) = molecular target: T4, OR6C74 (Homo sapiens) (UniProt A6NCV1)
T4 sequence (whole entry): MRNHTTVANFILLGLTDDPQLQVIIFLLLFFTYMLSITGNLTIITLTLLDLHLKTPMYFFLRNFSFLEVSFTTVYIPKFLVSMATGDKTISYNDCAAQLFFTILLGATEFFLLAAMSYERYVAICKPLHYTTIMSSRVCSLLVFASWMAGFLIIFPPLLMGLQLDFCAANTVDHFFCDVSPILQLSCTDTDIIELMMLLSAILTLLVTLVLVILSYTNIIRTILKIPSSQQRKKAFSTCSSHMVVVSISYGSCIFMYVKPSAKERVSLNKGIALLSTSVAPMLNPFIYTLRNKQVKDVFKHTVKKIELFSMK
Procedure, shortened: as §1

OR6C75 (Homo sapiens) = molecular target: T5, OR6C75 (Homo sapiens) (UniProt A6NL08)
T5 sequence (whole entry): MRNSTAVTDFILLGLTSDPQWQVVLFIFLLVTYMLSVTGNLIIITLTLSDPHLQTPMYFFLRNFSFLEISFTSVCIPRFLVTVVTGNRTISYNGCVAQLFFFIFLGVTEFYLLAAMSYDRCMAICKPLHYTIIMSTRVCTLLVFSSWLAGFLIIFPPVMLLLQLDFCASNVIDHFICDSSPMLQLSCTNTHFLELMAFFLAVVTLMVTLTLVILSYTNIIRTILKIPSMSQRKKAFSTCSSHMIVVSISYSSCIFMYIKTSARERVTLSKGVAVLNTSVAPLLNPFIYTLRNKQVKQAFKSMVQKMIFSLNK
Procedure, shortened: as §1

OR6C76 (Homo sapiens) = molecular target: T6, OR6C76 (Homo sapiens) (UniProt A6NM76)
T6 sequence (whole entry): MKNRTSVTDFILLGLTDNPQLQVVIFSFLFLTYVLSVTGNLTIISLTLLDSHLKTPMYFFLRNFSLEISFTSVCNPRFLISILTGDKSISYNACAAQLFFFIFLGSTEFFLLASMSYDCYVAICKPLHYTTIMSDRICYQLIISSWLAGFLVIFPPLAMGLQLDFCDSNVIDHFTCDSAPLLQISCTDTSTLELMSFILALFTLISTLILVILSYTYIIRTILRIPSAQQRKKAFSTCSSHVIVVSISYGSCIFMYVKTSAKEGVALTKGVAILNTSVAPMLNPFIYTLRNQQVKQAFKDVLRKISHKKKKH
Procedure, shortened: as §1

OR6F1 (Homo sapiens) = molecular target: T7, OR6F1 (Homo sapiens) (UniProt Q8NGZ6)
T7 sequence (whole entry): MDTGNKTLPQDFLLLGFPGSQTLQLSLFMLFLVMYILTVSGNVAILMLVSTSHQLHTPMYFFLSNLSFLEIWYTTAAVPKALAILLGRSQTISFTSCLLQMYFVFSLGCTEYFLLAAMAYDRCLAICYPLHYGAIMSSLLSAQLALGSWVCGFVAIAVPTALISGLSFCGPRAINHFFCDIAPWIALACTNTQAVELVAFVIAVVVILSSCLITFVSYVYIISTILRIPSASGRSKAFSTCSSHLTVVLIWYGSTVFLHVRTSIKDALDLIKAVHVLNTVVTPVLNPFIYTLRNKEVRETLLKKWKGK
Procedure, shortened: as §1

OR6J1 (Homo sapiens) [1] = molecular target: T8, OR6J1 (Homo sapiens) (UniProt Q8NGC5)
T8 sequence (whole entry): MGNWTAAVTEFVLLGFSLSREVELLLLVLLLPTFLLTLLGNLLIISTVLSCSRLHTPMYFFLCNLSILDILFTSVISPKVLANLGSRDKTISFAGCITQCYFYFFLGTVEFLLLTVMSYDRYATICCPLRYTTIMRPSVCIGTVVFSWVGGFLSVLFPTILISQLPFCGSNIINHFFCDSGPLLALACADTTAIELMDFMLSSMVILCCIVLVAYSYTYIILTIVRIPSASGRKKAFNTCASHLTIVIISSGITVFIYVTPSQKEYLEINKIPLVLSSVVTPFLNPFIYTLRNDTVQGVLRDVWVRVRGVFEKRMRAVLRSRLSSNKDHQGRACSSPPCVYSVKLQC
Procedure, shortened: as §1

OR6K2 (Homo sapiens) = molecular target: T9, OR6K2 (Homo sapiens) (UniProt Q8NGY2)
T9 sequence (whole entry): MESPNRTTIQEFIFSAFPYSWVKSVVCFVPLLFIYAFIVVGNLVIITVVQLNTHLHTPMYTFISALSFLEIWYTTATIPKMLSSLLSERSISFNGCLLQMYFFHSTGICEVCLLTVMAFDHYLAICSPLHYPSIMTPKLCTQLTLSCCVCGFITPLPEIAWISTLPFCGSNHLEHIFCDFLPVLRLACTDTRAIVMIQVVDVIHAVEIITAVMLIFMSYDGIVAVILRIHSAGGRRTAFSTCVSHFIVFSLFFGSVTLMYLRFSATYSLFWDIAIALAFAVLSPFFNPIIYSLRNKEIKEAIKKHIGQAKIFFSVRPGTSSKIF
Procedure, shortened: as §1

OR6K3 = system: T10, OR6K3
T10 sequence (whole entry): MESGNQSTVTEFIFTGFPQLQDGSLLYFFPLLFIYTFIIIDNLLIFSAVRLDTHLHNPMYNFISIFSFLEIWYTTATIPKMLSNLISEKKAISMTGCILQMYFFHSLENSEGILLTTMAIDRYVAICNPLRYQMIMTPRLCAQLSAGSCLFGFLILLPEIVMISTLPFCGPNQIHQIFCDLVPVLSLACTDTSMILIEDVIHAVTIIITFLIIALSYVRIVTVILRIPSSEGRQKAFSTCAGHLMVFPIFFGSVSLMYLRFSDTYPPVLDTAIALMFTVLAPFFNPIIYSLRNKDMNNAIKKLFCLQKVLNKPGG
Procedure, shortened: as §1

OR6K6 (Homo sapiens) = molecular target: T11, OR6K6 (Homo sapiens) (UniProt Q8NGW6)
T11 sequence (whole entry): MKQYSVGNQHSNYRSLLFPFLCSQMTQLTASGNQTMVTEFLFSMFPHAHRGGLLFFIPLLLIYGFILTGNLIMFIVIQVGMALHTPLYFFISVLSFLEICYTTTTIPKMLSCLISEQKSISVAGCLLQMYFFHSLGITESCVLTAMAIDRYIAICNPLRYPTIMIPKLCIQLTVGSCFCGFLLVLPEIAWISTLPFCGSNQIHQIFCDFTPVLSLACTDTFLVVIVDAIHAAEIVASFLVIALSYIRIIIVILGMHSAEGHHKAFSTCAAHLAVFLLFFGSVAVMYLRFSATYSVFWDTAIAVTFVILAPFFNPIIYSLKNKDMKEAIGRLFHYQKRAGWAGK
Procedure, shortened: as §1

OR6M1 (Homo sapiens) = molecular target: T12, OR6M1 (Homo sapiens) (UniProt Q8NGM8)
T12 sequence (whole entry): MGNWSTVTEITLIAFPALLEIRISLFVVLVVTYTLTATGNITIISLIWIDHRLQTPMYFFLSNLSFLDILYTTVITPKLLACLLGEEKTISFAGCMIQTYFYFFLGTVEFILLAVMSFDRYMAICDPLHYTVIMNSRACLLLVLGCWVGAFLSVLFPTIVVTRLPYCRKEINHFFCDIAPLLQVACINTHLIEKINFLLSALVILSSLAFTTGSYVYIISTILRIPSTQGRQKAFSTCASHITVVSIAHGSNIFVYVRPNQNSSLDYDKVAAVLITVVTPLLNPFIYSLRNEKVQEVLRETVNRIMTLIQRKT
Procedure, shortened: as §1

OR6M1 R224C = system: T13, OR6M1 R224C
T13 sequence (whole entry): T12 sequence (whole entry) with R224C
Procedure, shortened: as §1

OR6M1 T276K = system: T14, OR6M1 T276K
T14 sequence (whole entry): T12 sequence (whole entry) with T276K
Procedure, shortened: as §1

OR6N1 (Homo sapiens) = molecular target: T15, OR6N1 (Homo sapiens) (UniProt Q8NGY5)
T15 sequence (whole entry): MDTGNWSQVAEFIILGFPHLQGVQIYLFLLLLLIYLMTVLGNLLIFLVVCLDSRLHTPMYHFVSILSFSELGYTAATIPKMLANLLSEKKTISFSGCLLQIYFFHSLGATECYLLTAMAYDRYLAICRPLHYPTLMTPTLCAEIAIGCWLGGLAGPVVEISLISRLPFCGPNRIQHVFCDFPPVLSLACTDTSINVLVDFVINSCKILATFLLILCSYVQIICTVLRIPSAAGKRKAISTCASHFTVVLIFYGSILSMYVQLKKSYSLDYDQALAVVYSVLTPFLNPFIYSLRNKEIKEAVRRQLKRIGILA
Procedure, shortened: as §1

OR6N2 (Homo sapiens) = molecular target: T16, OR6N2 (Homo sapiens) (UniProt Q8NGY6)
T16 sequence (whole entry): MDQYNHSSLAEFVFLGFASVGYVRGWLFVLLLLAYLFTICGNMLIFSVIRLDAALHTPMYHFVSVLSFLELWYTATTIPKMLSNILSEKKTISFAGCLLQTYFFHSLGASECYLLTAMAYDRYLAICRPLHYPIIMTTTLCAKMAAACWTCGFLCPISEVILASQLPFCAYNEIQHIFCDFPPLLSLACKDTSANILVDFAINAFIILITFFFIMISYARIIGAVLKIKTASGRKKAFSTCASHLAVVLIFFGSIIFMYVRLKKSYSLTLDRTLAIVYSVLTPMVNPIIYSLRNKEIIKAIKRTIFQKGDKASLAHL
Procedure, shortened: as §1

OR6P1 (Homo sapiens) = molecular target: T17, OR6P1 (Homo sapiens) (UniProt Q8NGX9)
T17 sequence (whole entry): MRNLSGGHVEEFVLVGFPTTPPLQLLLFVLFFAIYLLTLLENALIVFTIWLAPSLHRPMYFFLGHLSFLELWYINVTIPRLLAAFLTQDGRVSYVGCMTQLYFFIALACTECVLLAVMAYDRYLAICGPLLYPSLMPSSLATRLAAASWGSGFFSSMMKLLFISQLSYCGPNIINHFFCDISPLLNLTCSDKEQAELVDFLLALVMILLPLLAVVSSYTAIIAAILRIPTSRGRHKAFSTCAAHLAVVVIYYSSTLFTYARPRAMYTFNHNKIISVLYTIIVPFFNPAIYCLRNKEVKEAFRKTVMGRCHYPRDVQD
Procedure, shortened: as §1

OR6Q1 (Homo sapiens) = molecular target: T18, OR6Q1 (Homo sapiens) (UniProt Q8NGQ2)
T18 sequence (whole entry): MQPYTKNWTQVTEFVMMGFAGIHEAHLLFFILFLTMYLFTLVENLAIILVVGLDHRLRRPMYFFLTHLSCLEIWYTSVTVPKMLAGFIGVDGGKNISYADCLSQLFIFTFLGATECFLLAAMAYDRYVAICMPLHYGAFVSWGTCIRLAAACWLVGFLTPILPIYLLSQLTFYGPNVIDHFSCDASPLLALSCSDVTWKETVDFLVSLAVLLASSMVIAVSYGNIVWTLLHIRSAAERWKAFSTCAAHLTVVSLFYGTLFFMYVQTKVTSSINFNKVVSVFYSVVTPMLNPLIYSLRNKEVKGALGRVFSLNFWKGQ
Procedure, shortened: as §1

OR6J1 (Homo sapiens) [2] = molecular target: T19, OR6J1 (Homo sapiens) (UniProt Q8NGC5); remark: listed apart in the source
T19 sequence (whole entry): T8 sequence (whole entry) with S250P
Procedure, shortened: as §1

OR6K3 (Homo sapiens) = molecular target: T20, OR6K3 (Homo sapiens) (UniProt Q8NGY3)
T20 sequence (whole entry): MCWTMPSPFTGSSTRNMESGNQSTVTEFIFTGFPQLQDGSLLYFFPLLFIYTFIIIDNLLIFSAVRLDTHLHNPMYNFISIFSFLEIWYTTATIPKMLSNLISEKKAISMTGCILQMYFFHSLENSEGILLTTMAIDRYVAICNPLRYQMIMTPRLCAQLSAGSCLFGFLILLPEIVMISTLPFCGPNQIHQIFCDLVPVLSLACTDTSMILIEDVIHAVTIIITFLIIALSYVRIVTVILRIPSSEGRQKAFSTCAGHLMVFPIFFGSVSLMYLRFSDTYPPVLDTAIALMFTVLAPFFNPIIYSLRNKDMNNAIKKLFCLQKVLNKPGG
Procedure, shortened: as §1

Measured: odorant receptor agonist call;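 note: active if original authors judged signal statistically different from baseline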

CCCC(S)CCOC(C)=O (centres undefined)
not listed: OR6J1 (Homo sapiens) [2] | OR6K3 (Homo sapiens)
inactive: all other assays above

CC1CCCCCCCCCCCCC(=O)C1 (centres undefined)
not listed: OR6J1 (Homo sapiens) [1] | OR6K3 | OR6M1 R224C | OR6M1 T276K
inactive: all other assays above
